Screening data (PubChem)
Hsp70 act – Hsp70 transcriptional activators, primary screen, cell-based, HeLa, Hsp70 promoter luciferase, luminescence, 10 µM; activation, % at 10 µM; HeLa Hsp70 promoter luciferase reporter; scaled: vehicle 0, proteasome-inhibitor control 100%; 0.04% of 200,000 active; AID 1203, 2008;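 active = activation above the mean across all tested compounds plus 3 SD, cutoff set per campaign, cut at about 5.5% in these data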;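 note: 100% = MG132 at 30 µM as the positive control and 0% = DMSO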
L major viab – Leishmania major promastigote growth inhibition, primary screen; Leishmania major promastigotes, resazurin fluorescence viability; inhibition, % at 10 µM; 9% of 200,000 active; AID 1063, 2008; in the data active = inhibition above about 50%;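 note: promastigotes grown with compound for 44 hours at 28 °C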
T cruzi inh – inhibitors of intracellular T. cruzi growth, primary screen, luminescence, NIH3T3 host cells. T. cruzi beta-gal in NIH3T3, 90 h. inhibition, % (test concentration not listed). 1.4% of 300,000 active;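 active = mean inhibition across valid replicates above about 55%, limit read from the data; inconclusive = mean below that limit but half or more replicates reach it; inactive = mean below it, under half of replicates reach it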;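 note: signal also drops with host cell toxicity which is not excluded here; 0% = plate median of DMSO wells and 100% = zero luminescence signal; higher percent means less beta-gal luminescence so fewer parasites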
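System: mouse NIH/3T3 fibroblasts infected with β-gal-expressing T. cruzi Tulahuen C4 / Input: NIH/3T3 cells, 5,000 per well / Buffer or medium: Low-serum DMEM with 2% FBS / Probe or stimulus: 5000 reporter trypomastigotes per well / Schedule: ≥90 h infection period, 3 h prior cell attachment / Measured by: GalScreen luminescence, 60 min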
HSF-1 act – HSF-1 activators, primary screen, NIH3T3-HGL cells, MG132 stress, luminescence, single point; NIH3T3-HGL HSF-1 luciferase reporter, 8 h; 100% = twice DMSO control signal; 1.7% of 300,000 active; activation, % at 9 µM;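 active = mean replicate activation of at least 50% with a set share of replicates each reaching 50%; inconclusive = only one of those two conditions met; inactive = mean below 50% and too few replicates reaching it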;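 note: 0% = median of the neutral control wells and 100% = twice that signal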
HSF1 inhib – HSF1 inhibitors in luciferase reporter cells, primary screen, cell-based, NIH3T3, luminescence; NIH3T3-HGL HSE-luciferase, MG132-induced, luminescence 8 h; stronger effect = lower value; activity change, negative = inhibition, % at 7.5 µM (by protocol); 0.77% of 300,000 active; AID 2098, 2009;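 active = more than half of replicate wells show activity change below -50%, luminescence cut by over half; inconclusive = some wells, but at most half, below -50%; inactive = no replicate well below -50%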;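 note: luciferase reports HSF-1 transcriptional activity via heat shock element; 0% = median of DMSO wells and -100% = zero luminescence signal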
Numbers without * were called inactive; ? = inconclusive; · = not tested or not shown. This is one part of a sample in which hits are shown more often than they occur.

SMILES	Hsp70 act	L major viab	T cruzi inh	HSF-1 act	HSF1 inhib
CCN(CCCNS(=O)(=O)c1ccc2c(c1)CCN2C(C)=O)c1cccc(C)c1	0	5	7	69*	44
c1ccc(COc2cccc(CNCc3ccccn3)c2)cc1	0	96*	-3	·	·
Cc1ccc2c(c1)N(C(=O)CCC(=O)O)CCO2	0	-3	-20	-5	3
COc1ccc(CNc2cc(C)nc3ccc(OC)cc23)cc1	·	·	53	6	-4
CCN(CC)C(=O)C1CCN(Cc2cccc(OCc3ccccc3)c2)CC1	0	100*	16	4	-3
CCN(CC)CCCN(Cc1cc2cc(OC)c(OC)cc2[nH]c1=O)C(=O)Nc1ccccc1	0	12	-15	13	-1
Cc1cc(C)c2c(N)c(C(=O)Nc3ncc(C)s3)sc2n1	-1	68*	·	·	·
Cc1cc2c(cc1S(=O)(=O)Nc1cccc(F)c1)n(C)c(=O)c(=O)n2C	·	·	1	-3	0
CCOc1cc(/C=N\Nc2nc(Nc3ccccc3)nc(N3CCOCC3)n2)ccc1OC(=O)c1ccco1	0	88*	46	-1	0
CCOc1nc(Nc2ccc(OC)cc2)nc(N2CCOCC2)n1	0	13	28	-3	-7
Cc1csc(=O)n1CC(=O)OCC(=O)NCc1ccc(Cl)cc1Cl	·	·	-13	5	-2
N/C(=N\OC(=O)c1cccc([N+](=O)[O-])c1)c1ccccn1	0	-4	-12	38	19
CCn1c(O)c(N=NC(=O)CNC(=O)c2ccco2)c2ccccc21	0	1	-2	·	·
COc1ccc2c(c1)CC/C2=N\OC(=O)c1cccc(C)c1	0	1	3	65*	27
COc1ccc(C(=O)N2CCN=C2SCc2cccnc2)cc1OC	0	0	-23	-75	-66*
COc1ccc(/C=N/NS(=O)(=O)c2ccc(C)cc2)cc1OC(=O)c1ccccc1	0	0	·	·	·
O=[N+]([O-])c1ccc(Sc2ccc(Cl)c(Cl)c2)nc1	0	-3	-4	34	9
CCN(C(=O)CN1C(=O)S/C(=C\c2cccc(Cl)c2)C1=O)C1CCS(=O)(=O)C1 (stereo not given)	·	·	-15	?	31
C/C(=N/N=C1/NC(=O)CC(C(=O)Nc2ccccc2)S1)c1cccs1 (stereo not given)	-1	78*	0	2	-1
CS(=O)(=O)c1ccccc1-c1nnc(NC(=O)c2ccc(S(=O)(=O)N3CCCC3)cc2)o1	·	·	-4	30	0
Cc1cc(C)cc(NC(=O)COc2ccc3c(C)c(Cc4ccccc4)c(=O)oc3c2)c1	0	94*	12	37	0
CC(C)[C@H](NC(N)=O)C(=O)NNC(=O)COc1cccc(C(F)(F)F)c1	·	·	0	142*	88
COc1ccc(CCN2C(=O)NC(NC(=O)CCc3ccccc3)(C(F)(F)F)C2=O)cc1OC (stereo not given)	0	70*	0	-4	9
O=C(NCCS(=O)(=O)N1CCN(c2ccccc2)CC1)c1cccs1	·	·	-4	-12	-5
Cc1c(C(=O)Nc2ccncc2)sc2nc(-c3ccccc3)cn12	0	76*	17	6	4
SMILES	Hsp70 act	L major viab	T cruzi inh	HSF-1 act	HSF1 inhib
CCOc1ccc(CNC(=O)CCS(=O)(=O)Cc2cccc(Cl)c2)cc1OC	0	4	2	-15	0
CCCCCOc1ccc(CSC(=N)N)cc1[N+](=O)[O-]	0	100*	23	-2	-1
CC(C)c1ccc2c(c1)[C@H]1OCC[C@H]1[C@@H](c1cccs1)N2	0	1	-1	122*	74
O=C(O)CN1C(=O)/C(=C\c2cccc(OCc3ccc(F)cc3)c2)SC1=S	·	·	-2	-6	3
COC(=O)/C(C#N)=C/c1c(Oc2cc(C)cc(C)c2)nc2c(C)cccn2c1=O	0	97*	-40	38	4
COc1ccc(OCCCN2CCCC(C)C2)cc1 (stereo not given)	0	97*	6	19	-10
COc1ccc(NC(=O)N2CCc3ccccc32)cc1	-1	0	-8	65*	25
CCOC(=O)/C=C/C(=O)N1CCc2ccccc21	0	-6	-8	84*	62
CCCC[C@@H]1CNCCN1CCCc1cc(OC)c(OC)c(OC)c1	·	·	33	0	5
CC(C)n1cc(/C=N/NC(=O)COc2cccc3cccnc23)c2ccccc21	0	16	15	78*	22
Cn1c(SCC(=O)c2c(N)n(C)c(=O)n(C)c2=O)nnc1-c1ccccc1	0	66*	6	-7	-5
CCOC(=O)c1c(C)[nH]c(C(=O)COC(=O)C2=NNC(=O)CC2)c1C	0	-1	0	-83	-78*
C#CCn1cc(C=C2C(=O)c3ccccc3C2=O)c2ccccc21	0	3	-13	4	2
CCN(CC)CCCNc1nc2cc(OC)c(OC)cc2c2nc(-c3cccnc3)nn12	0	101*	52	41	15
CC(C)N(CCc1ccncc1)C(=O)Nc1ccc(F)cc1	0	-4	1	26	7
C[C@@H](NC(=O)[C@@H]1Cc2ccccc2CN1)C(=O)Nc1ccc2c(c1)OCO2	·	·	-4	16	10
O=C(NCc1ccco1)C(c1ccco1)N(C(=O)Cn1nnc2ccccc21)c1ccc2c(c1)CCC2 (stereo not given)	0	91*	21	42	31
CCOc1ccc(-c2nnc(SCc3nnc(-c4ccccc4)o3)n2-c2ccccc2F)cc1	0	99*	17	8	2
COc1ccccc1NS(=O)(=O)c1cc([N+](=O)[O-])ccc1N/N=C/c1c[nH]c2ccccc12	0	34	33	22	3
O=C(NCCc1ccccc1)C(=O)NCC1OCCN1S(=O)(=O)c1cc(F)ccc1F (stereo not given)	·	·	-2	0	-2
C/C(=N\NC(N)=S)C1=CCC2C3CC[C@H]4CC(O)CC[C@]4(C)C3CC[C@]12C (stereo not given in full)	·	·	60*	51*	25
CC(C)c1ccc(NC(=S)N2CCN(Cc3ccccc3)CC2)cc1	0	86*	1	8	3
Oc1ccc(-c2n[nH]c(=S)n2-c2ccc3c(c2)OCCO3)cc1	0	0	-3	13	-7
O=C1NCCCC1C(=O)N/N=C/c1cccc(O)c1 (stereo not given)	0	41	-10	-1	-12
C/C(=N\Nc1cccc2cccnc12)c1ccc(N)cc1	0	12	-23	28	13
CCOC(=O)N1CCN=C1SCc1ccc(Cl)c(Cl)c1	0	2	-7	-2	4
COc1ccc(CNc2nc3c(c(C(F)(F)F)n2)CCCCC3)cc1	0	14	·	·	·
CC(=O)NC1C(Oc2ccccc2C)OC2COC(c3ccco3)OC2C1O (stereo not given)	0	2	-15	-8	6
